Data reported in ChEMBL document CHEMBL2034826, “Novel 1,2,4-triazole and imidazole derivatives of L-ascorbic and imino-ascorbic acid: synthesis, anti-HCV and antitumor activity evaluations” (Bioorg Med Chem, 2012).
≈ marks a conversion by molar mass, not a printed value.

Columns and labels:
[1] = Cytotoxicity against human HuH5.2 cells after 72 hrs by MTS assay; format: cell-based, Huh-5-2
How it was run: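 Replicon-bearing Huh 5.2 cells treated in parallel with the antiviral plates using a four-step 1-to-5 dilution series for 72 h. Medium replaced with 5% MTS in phenol red-free medium for 1.5 h, absorbance read at 498 nm, and converted to percent of untreated controls. CC50 is the concentration that reduces metabolic activity by 50%, taken from the dose-response curve.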

SW-620 = assay: Antiproliferative activity against human SW620 cells after 72 hrs by MTT assay; format: functional, cell-based; conditions: SW-620, 72 h
How it was run: (§1)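 Monolayer lines grown in DMEM with 10% FBS, 2 mM L-glutamine, penicillin/streptomycin, 37 °C, 5% CO2. Seeded at 3000–6000 cells/well by doubling time, then compound added as five 10-fold dilutions (1 × 10^-8 to 1 × 10^-4 M), DMSO ≤0.1%, for 72 h. MTT read-out converted to percentage growth versus untreated wells. IC50 from linear regression. Quadruplicate points, three experiments.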

[2] = Cytostatic activity against mouse L1210/0 after 48 hrs by cell counting; format: functional; conditions: L1210/0, 48 h
How it was run: (§2)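 Suspension leukaemia cells in RPMI-1640 with 10% FBS, 2 mM L-glutamine, 0.075% NaHCO3. Seeded at 5–7.5 × 10^4 cells/well with compound and grown at 37 °C for 48 h (L1210) or 72 h (CEM). Cells counted by Coulter counter. IC50 is the concentration that reduces viable cell number by 50%.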

HeLa = assay: Antiproliferative activity against human HeLa cells after 72 hrs by MTT assay; format: functional, cell-based; how it was run: as §1
MIA PaCa-2 = assay: Antiproliferative activity against human MIAPaCa2 cells after 72 hrs by MTT assay; format: functional, cell-based; conditions: MIA PaCa-2, 72 h; how it was run: as §1
CCRF-CEM [3] = assay: Cytostatic activity against human CEM/0 after 72 hrs by cell counting; format: functional; how it was run: as §2
WI-38 = assay: Antiproliferative activity against human WI38 cells after 72 hrs by MTT assay; format: cell-based; conditions: WI-38, 72 h; how it was run: as §1
MCF7 = assay: Antiproliferative activity against human MCF7 cells after 72 hrs by MTT assay; format: functional, cell-based; conditions: MCF7, 72 h; how it was run: as §1
HepG2 = assay: Antiproliferative activity against human HepG2 cells after 72 hrs by MTT assay; format: functional, cell-based; conditions: HepG2, 72 h; how it was run: as §1
Hepatitis C virus = assay: Antiviral activity against HCV genotype 1b infected in HuH 5.2 cells expressing 1389luc-ubi-neo/NS3-3' assessed as inhibition of viral replication after 72 hrs by luciferase reporter gene assay; format: functional, organism-based, Hepacivirus hominis; conditions: Huh-5-2, 72 h
How it was run: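 Huh 5.2 cells carrying the genotype 1b I389luc-ubi-neo/NS3-3'/5.1 replicon, seeded at 6500 cells/well in medium without Geneticin and left overnight. Four-step 1-to-5 compound dilutions, 72 h at 37 °C. Cells washed and lysed, then luciferase luminescence read and expressed as percent of untreated controls. EC50 and EC90 from the dose-response curve.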

L1210 [4] = assay: Ratio of ribavirin IC50 to compound IC50 for IMPDH in mouse L1210 cells; format: cell-based
CCRF-CEM [5] = assay: Ratio of ribavirin IC50 to compound IC50 for IMPDH in human CEM cells; format: cell-based
[6] = Selectivity index, ratio of CC50 for human HuH5.2 cells to EC50 for HCV genotype 1b
[7] = (§3) Inhibition of IMPDH in mouse L1210 cells assessed as […] after 20 to 60 mins; format: cell-based
How it was run: (§4)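 Intact L1210 or CEM cells given [2,8-3H]hypoxanthine, which the cells convert to labelled IMP. IMPDH activity measured as 3H release, sampled at 20, 40 and 60 min with or without compound at varying concentrations. After centrifugation at 1100×g for 10 min, supernatant radioactivity counted. Free 3H before cell incubation was below 10% of added label.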

L1210 [8] = assay: as §3; format: cell-based; how it was run: as §4
CCRF-CEM [9] = assay: (§5) Inhibition of IMPDH in human CEM cells assessed as […] after 20 to 60 mins; format: cell-based; how it was run: as §4
[10] = as §5; format: cell-based; conditions: CCRF-CEM; how it was run: as §4

Compound `NC(=O)c1ncn(CCC2(O)NC(=O)C(OCc3ccccc3)=C2OCc2ccccc2)n1` (stereo unspecified) has a CC50 at 72 h [1] of over 100 µg/mL, an IC50 (SW-620) of over 100 µM and an IC50 [2] of at least 500 µM. It also gave an IC50 (HeLa) of over 100 µM, an IC50 (MIA PaCa-2) of over 100 µM and an IC50 (CCRF-CEM [3]) of 445 µM. The IC50 (WI-38) was over 100 µM, the IC50 (MCF7) was 61 µM and the IC50 (HepG2) was 66 µM. The EC50 (Hepatitis C virus) was over 100 µg/mL and the EC90 (Hepatitis C virus) was over 100 µg/mL.
`O=c1[nH]cc(F)c(=O)[nH]1` [FLUOROURACIL] gave an IC50 (SW-620) of 6.68 µM, an IC50 (HeLa) of 14.9 µM and an IC50 (MIA PaCa-2) of 11.7 µM. The IC50 (WI-38) was 24.7 µM, the IC50 (MCF7) was 66.9 µM and the IC50 (HepG2) was 56.2 µM.
In the case of `N#Cc1ncn(C/C=C2\OC(=O)C(OCc3ccccc3)=C2OCc2ccccc2)c1C#N` (mixture of isomers), the CC50 at 72 h [1] is reported as over 100 µg/mL, the IC50 (SW-620) is reported as 73 µM and the IC50 [2] is reported as 21 µM. The IC50 (HeLa) was 59 µM, the IC50 (MIA PaCa-2) was 36 µM and the IC50 (CCRF-CEM [3]) was 7.3 µM. It also gave an IC50 (WI-38) of 73 µM, an IC50 (MCF7) of 63 µM and an IC50 (HepG2) of 92 µM. The EC50 (Hepatitis C virus) was over 100 µg/mL and the EC90 (Hepatitis C virus) was over 100 µg/mL.
With `COc1cccc2c1C(=O)c1c(O)c3c(c(O)c1C2=O)C[C@@](O)(C(=O)CO)C[C@@H]3O[C@H]1C[C@H](N)[C@H](O)[C@H](C)O1` [DOXORUBICIN] the IC50 (SW-620) was 0.04 µM, the IC50 [2] was 1.3 µM and the IC50 (MIA PaCa-2) was 0.03 µM. The IC50 (CCRF-CEM [3]) was 0.39 µM, the IC50 (WI-38) was 0.04 µM and the IC50 (HepG2) was 0.05 µM.
Work on `COC(=O)c1ncn(CCC2(O)NC(=O)C(OCc3ccccc3)=C2OCc2ccccc2)c1C(=O)OC` (stereo unspecified) yielded a CC50 at 72 h [1] of over 100 µg/mL, an IC50 (SW-620) of over 100 µM and an IC50 [2] of 46 µM. It also gave an IC50 (HeLa) of 81 µM, an IC50 (MIA PaCa-2) of 47 µM and an IC50 (CCRF-CEM [3]) of 35 µM. The IC50 (WI-38) was 52 µM, the IC50 (MCF7) was over 100 µM and the IC50 (HepG2) was over 100 µM. The EC50 (Hepatitis C virus) was 36.6 µg/mL (≈ 70.2 µM) and the EC90 (Hepatitis C virus) was 81.3 µg/mL (≈ 156 µM).
`COC(=O)c1ncn(CC=C2OC(=O)C(OCc3ccccc3)=C2OCc2ccccc2)c1C(=O)OC` (mixture of isomers) gave a CC50 at 72 h [1] of 70.5 µg/mL, an IC50 (SW-620) of 49 µM and an IC50 [2] of 32 µM. For the same compound, the IC50 (HeLa) was 34 µM, the Ratio IC50 (L1210 [4]) was 50 and the IC50 (MIA PaCa-2) was 33 µM. For the same compound, the IC50 (CCRF-CEM [3]) was 10 µM, the IC50 (WI-38) was over 100 µM and the Ratio IC50 (CCRF-CEM [5]) was 50. For the same compound, the “Ratio CC50/EC50” value [6] was 5.3, the IC50 (MCF7) was 52 µM and the IC50 (HepG2) was 55 µM. The EC50 (Hepatitis C virus) was 13.3 µg/mL and the EC90 (Hepatitis C virus) was 22.7 µg/mL.
For `NC(=O)c1ncn([C@@H]2O[C@H](CO)[C@@H](O)[C@H]2O)n1` [RIBAVIRIN], the IC50 [2] was 22 µM, the IC50 [7] was 1 µM and the inhibition (L1210 [8]) was “Dose-dependent effect”. For the same compound, the IC50 (CCRF-CEM [3]) was 63 µM, the inhibition (CCRF-CEM [9]) was “Dose-dependent effect” and the IC50 [10] was 1 µM.
For `COC(=O)c1ncn(CC=C2OC(=O)C(O)=C2O)n1` (mixture of isomers), the CC50 at 72 h [1] was over 100 µg/mL, the IC50 (SW-620) was over 100 µM and the IC50 [2] was 370 µM. For the same compound, the IC50 (HeLa) was over 100 µM, the IC50 (MIA PaCa-2) was over 100 µM and the IC50 (CCRF-CEM [3]) was over 500 µM. For the same compound, the IC50 (WI-38) was over 100 µM, the IC50 (MCF7) was over 100 µM and the IC50 (HepG2) was over 100 µM. It also gave an EC50 (Hepatitis C virus) of 61.3 µg/mL.
`COC(=O)c1ncn(C[C@H](O)[C@H]2OC(=O)C(OCc3ccccc3)=C2OCc2ccccc2)n1` gave a CC50 at 72 h [1] of over 100 µg/mL, an IC50 (SW-620) of over 100 µM and an IC50 [2] of over 100 µM. It also gave an IC50 (HeLa) of over 100 µM, an IC50 (MIA PaCa-2) of over 100 µM and an IC50 (CCRF-CEM [3]) of over 100 µM. It also gave an IC50 (WI-38) of over 100 µM, an IC50 (MCF7) of over 100 µM and an IC50 (HepG2) of over 100 µM. It also gave an EC50 (Hepatitis C virus) of 62.1 µg/mL (≈ 133 µM).
`NC(=O)c1ncn(CCC2(O)NC(=O)C(OCc3ccccc3)=C2OCc2ccccc2)c1C(N)=O` (stereo unspecified) gave a CC50 at 72 h [1] of over 100 µg/mL, an IC50 (SW-620) of over 100 µM and an IC50 [2] of 198 µM. The IC50 (HeLa) was over 100 µM, the Ratio IC50 (L1210 [4]) was 50 and the IC50 (MIA PaCa-2) was over 100 µM. It also gave an IC50 (CCRF-CEM [3]) of 154 µM, an IC50 (WI-38) of 98 µM and a Ratio IC50 (CCRF-CEM [5]) of 50. For the same compound, the IC50 (MCF7) was over 100 µM, the IC50 (HepG2) was over 100 µM and the EC50 (Hepatitis C virus) was over 100 µg/mL. The EC90 (Hepatitis C virus) was over 100 µg/mL.
`COC(=O)c1ncn(CC=C2OC(=O)C(OCc3ccccc3)=C2OCc2ccccc2)n1` (mixture of isomers) showed a CC50 at 72 h [1] of over 100 µg/mL, an IC50 (SW-620) of over 100 µM and an IC50 [2] of 103 µM. It also gave an IC50 (HeLa) of 97 µM, a Ratio IC50 (L1210 [4]) of 50 and an IC50 (MIA PaCa-2) of 80 µM. For the same compound, the IC50 (CCRF-CEM [3]) was 44 µM, the IC50 (WI-38) was over 100 µM and the Ratio IC50 (CCRF-CEM [5]) was 50. For the same compound, the IC50 (MCF7) was 54 µM, the IC50 (HepG2) was 70 µM and the EC50 (Hepatitis C virus) was 78.5 µg/mL. It also gave an EC90 (Hepatitis C virus) of over 100 µg/mL.
